The record followed here is ChEMBL document CHEMBL5696442, “Discovery of type II inhibitors of TGFβ-activated kinase 1 (TAK1) and mitogen-activated protein kinase kinase kinase kinase 2 (MAP4K2)” (J Med Chem, 2015).

Active and inactive are the calls of the source. No cut-off for these calls is given here.

Experiment [1] deals with Mitogen-activated protein kinase 14 (Homo sapiens, UniProt Q16539). The experiment can be described thus: Inhibition of p38 alpha in human A-375 cells at 5 uM by KiNativ Profiling analysis relative to control. The class given is cell-based.
Experiment [2] deals with Serine/threonine-protein kinase WNK1 (Homo sapiens) (UniProt Q9H4A3). The experiment can be described thus: Inhibition of Wnk1 Lys2 labeling site in human A-375 cells at 5 uM by KiNativ Profiling analysis relative to control. The class given is cell-based.
For experiment [3], the target named is eIF-2-alpha kinase GCN2 (Homo sapiens) (UniProt Q9P2K8). Nature of the experiment: Inhibition of GCN2 domain2 Lys1 labeling site in human A-375 cells at 0.5 uM by KiNativ Profiling analysis relative to control. Format: cell-based.
Experiment [4] concerns the target Mitogen-activated protein kinase kinase kinase 4 (Homo sapiens) (UniProt Q9Y6R4). Nature of the experiment: Inhibition of MAP3K4 Lys2 labeling site in human A-375 cells at 0.5 uM by KiNativ Profiling analysis relative to control. Format: cell-based.
In experiment [5] the target is T1, Ephrin type-B receptor 4 (Homo sapiens) (UniProt P54760).
T1 sequence (whole entry): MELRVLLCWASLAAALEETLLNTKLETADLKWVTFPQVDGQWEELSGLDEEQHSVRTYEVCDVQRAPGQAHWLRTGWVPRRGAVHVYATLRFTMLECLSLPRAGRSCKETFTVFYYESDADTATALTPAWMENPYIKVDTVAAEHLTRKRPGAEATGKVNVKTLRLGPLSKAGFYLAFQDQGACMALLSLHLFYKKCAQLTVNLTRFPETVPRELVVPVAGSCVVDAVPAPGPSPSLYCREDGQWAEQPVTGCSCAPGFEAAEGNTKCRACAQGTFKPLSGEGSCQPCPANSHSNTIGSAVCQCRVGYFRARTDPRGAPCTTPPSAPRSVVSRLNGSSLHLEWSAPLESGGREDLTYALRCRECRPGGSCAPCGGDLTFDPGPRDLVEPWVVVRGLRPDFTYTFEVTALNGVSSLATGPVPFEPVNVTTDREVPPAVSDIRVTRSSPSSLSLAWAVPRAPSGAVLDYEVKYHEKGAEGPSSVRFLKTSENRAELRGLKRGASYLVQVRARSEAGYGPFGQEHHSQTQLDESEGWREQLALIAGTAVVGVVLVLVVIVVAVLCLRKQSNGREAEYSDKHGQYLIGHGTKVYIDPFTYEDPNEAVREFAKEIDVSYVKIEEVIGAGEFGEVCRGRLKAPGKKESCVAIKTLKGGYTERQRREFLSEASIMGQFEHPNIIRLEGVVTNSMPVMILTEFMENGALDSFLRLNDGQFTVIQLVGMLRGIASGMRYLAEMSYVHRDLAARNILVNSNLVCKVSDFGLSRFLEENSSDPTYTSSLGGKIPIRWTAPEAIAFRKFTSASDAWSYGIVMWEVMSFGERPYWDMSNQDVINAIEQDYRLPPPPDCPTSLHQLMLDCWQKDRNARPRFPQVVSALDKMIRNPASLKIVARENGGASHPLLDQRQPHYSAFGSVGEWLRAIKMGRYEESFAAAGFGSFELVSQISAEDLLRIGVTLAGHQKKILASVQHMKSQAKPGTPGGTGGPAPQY
The experiment can be described thus: Inhibition of EphB4 ACT labeling site in human A-375 cells at 0.05 uM by KiNativ Profiling analysis relative to control. The class given is cell-based.

In experiment [6] the target is Mitogen-activated protein kinase 10 (Homo sapiens, UniProt P53779). Nature of the experiment: Inhibition of JNK3 Lys2 labeling site in human A-375 cells at 0.05 uM by KiNativ Profiling analysis relative to control. The class given is cell-based.
Experiment [7] deals with T2, Serine/threonine-protein kinase 3 (Homo sapiens) (UniProt Q13188).
T2 sequence (whole entry): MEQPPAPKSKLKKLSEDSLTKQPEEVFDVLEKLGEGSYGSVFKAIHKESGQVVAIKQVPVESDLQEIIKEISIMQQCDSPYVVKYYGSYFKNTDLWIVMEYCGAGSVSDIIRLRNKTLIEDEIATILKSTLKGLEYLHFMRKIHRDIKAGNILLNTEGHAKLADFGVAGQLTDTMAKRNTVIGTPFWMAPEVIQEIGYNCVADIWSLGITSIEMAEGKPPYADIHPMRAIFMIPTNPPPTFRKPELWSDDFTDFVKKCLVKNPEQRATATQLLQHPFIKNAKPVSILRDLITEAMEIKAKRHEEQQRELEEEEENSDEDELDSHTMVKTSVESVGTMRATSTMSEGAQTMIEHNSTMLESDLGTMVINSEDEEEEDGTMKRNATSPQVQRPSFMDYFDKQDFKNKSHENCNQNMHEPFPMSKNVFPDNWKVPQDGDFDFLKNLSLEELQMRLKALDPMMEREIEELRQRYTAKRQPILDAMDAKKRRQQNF
Nature of the experiment: Inhibition of MST2 Lys2 labeling site harbouring DIKAGNILLNTEGHAK in human A-375 cells at 0.05 uM by KiNativ Profiling analysis relative to control. The class given is cell-based.

In experiment [8] the target is Ribosomal protein S6 kinase alpha-3 (Homo sapiens) (UniProt P51812). Nature of the experiment: Inhibition of RSK2 domain2 Lys2 labeling site in human A-375 cells at 0.05 uM by KiNativ Profiling analysis relative to control. Format: cell-based.
Another experiment relates to L929. The experiment can be described thus: Inhibition of TNF alpha induced IKKalpha/beta phosphorylation level in mouse L929 cells at 100 nM preincubated for 30 mins followed by TNF alpha stimulation and measured after 5 mins by Western blot analysis. The class given is functional, cell-based. A digest of the protocol:
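Mouse L929 cells were pretreated with compound at 100 nM for 30 min, then stimulated with TNFα for 5 min. Lysates were Western blotted for phospho-IKKα/β, with tubulin as loading control.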

Chain of Ribosomal protein S6 kinase alpha-3 (Homo sapiens) (P51812 whole entry, the tested form may be a part): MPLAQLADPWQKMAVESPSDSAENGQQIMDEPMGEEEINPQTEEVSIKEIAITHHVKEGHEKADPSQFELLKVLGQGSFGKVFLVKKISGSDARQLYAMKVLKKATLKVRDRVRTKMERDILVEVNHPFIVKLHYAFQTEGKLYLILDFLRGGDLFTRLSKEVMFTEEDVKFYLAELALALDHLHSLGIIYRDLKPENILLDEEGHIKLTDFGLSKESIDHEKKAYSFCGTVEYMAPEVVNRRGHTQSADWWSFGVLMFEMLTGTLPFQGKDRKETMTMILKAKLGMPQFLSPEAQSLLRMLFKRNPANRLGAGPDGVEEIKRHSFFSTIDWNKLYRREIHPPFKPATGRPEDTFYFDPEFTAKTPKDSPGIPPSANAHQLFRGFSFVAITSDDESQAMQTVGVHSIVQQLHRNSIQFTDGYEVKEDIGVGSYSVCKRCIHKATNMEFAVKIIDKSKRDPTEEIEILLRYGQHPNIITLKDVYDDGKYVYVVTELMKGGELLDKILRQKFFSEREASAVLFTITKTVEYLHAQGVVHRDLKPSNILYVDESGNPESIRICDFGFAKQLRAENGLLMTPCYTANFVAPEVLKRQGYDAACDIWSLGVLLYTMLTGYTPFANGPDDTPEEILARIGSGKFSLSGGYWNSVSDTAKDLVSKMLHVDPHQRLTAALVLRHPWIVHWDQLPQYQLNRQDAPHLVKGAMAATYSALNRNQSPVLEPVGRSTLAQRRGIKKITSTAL
Chain of Mitogen-activated protein kinase 14 (Q16539 whole entry): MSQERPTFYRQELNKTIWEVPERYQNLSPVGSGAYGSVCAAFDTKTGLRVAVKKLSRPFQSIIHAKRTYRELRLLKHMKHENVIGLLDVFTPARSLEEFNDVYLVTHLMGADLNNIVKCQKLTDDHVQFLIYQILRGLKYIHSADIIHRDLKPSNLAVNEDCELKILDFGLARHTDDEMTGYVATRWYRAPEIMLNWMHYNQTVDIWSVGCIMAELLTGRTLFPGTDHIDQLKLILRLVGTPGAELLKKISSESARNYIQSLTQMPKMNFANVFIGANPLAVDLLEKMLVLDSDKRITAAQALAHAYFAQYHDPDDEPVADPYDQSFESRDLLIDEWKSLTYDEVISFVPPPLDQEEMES
Chain of eIF-2-alpha kinase GCN2 (Homo sapiens) (Q9P2K8 whole entry, the tested form may be a part): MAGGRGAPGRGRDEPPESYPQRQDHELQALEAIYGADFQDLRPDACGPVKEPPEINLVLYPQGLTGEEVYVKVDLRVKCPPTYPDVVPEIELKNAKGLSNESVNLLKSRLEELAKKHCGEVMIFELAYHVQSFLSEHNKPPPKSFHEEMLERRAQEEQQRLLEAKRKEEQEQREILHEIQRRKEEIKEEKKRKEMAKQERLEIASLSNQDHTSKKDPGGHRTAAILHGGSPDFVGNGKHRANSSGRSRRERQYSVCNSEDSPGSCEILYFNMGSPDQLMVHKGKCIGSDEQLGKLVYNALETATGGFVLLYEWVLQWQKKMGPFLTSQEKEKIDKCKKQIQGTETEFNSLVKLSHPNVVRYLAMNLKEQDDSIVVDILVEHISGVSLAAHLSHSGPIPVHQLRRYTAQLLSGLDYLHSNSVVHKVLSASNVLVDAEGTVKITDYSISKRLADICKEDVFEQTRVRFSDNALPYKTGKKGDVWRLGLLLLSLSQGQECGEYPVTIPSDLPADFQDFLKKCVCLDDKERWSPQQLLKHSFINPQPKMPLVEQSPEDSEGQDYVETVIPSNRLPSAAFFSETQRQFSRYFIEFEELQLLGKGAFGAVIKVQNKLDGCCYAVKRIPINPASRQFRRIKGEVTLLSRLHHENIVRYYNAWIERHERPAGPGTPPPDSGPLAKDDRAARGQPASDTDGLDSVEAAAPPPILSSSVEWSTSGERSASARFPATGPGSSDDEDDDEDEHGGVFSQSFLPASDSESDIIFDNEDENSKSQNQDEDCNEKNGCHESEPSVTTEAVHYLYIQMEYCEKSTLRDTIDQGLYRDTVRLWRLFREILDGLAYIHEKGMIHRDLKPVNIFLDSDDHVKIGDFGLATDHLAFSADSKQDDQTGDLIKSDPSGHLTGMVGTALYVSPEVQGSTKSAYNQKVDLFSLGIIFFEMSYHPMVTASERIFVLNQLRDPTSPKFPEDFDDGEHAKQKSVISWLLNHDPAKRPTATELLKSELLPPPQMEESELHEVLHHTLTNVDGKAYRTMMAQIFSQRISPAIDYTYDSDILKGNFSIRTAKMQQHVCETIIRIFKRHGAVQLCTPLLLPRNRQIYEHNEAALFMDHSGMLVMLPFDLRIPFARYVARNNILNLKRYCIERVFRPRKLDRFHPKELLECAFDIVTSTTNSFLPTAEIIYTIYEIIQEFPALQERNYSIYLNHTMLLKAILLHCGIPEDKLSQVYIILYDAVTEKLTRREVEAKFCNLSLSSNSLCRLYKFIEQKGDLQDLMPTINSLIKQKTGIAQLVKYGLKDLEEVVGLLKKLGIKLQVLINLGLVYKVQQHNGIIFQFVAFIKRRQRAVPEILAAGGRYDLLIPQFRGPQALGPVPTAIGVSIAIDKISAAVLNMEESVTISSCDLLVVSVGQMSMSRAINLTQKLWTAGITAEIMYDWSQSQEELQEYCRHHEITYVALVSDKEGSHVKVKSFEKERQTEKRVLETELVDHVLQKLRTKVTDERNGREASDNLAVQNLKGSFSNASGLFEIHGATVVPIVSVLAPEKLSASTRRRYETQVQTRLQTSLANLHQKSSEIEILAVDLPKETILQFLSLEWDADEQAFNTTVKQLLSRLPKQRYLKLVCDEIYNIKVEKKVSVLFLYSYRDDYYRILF
Chain of Mitogen-activated protein kinase 10 (P53779 whole entry): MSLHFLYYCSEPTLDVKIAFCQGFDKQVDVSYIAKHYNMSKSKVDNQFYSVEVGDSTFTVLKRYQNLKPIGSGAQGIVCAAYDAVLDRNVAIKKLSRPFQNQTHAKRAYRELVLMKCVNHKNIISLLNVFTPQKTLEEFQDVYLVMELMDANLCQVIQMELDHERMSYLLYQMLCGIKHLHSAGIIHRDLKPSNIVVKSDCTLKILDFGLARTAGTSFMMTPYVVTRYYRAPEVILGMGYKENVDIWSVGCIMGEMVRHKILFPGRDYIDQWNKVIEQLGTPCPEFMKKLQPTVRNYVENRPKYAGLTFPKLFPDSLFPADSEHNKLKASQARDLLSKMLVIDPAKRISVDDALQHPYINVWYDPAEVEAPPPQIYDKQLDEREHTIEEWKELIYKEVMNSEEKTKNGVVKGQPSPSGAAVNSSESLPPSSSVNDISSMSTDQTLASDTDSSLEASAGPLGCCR
Chain of Mitogen-activated protein kinase kinase kinase 4 (Homo sapiens) (Q9Y6R4 whole entry): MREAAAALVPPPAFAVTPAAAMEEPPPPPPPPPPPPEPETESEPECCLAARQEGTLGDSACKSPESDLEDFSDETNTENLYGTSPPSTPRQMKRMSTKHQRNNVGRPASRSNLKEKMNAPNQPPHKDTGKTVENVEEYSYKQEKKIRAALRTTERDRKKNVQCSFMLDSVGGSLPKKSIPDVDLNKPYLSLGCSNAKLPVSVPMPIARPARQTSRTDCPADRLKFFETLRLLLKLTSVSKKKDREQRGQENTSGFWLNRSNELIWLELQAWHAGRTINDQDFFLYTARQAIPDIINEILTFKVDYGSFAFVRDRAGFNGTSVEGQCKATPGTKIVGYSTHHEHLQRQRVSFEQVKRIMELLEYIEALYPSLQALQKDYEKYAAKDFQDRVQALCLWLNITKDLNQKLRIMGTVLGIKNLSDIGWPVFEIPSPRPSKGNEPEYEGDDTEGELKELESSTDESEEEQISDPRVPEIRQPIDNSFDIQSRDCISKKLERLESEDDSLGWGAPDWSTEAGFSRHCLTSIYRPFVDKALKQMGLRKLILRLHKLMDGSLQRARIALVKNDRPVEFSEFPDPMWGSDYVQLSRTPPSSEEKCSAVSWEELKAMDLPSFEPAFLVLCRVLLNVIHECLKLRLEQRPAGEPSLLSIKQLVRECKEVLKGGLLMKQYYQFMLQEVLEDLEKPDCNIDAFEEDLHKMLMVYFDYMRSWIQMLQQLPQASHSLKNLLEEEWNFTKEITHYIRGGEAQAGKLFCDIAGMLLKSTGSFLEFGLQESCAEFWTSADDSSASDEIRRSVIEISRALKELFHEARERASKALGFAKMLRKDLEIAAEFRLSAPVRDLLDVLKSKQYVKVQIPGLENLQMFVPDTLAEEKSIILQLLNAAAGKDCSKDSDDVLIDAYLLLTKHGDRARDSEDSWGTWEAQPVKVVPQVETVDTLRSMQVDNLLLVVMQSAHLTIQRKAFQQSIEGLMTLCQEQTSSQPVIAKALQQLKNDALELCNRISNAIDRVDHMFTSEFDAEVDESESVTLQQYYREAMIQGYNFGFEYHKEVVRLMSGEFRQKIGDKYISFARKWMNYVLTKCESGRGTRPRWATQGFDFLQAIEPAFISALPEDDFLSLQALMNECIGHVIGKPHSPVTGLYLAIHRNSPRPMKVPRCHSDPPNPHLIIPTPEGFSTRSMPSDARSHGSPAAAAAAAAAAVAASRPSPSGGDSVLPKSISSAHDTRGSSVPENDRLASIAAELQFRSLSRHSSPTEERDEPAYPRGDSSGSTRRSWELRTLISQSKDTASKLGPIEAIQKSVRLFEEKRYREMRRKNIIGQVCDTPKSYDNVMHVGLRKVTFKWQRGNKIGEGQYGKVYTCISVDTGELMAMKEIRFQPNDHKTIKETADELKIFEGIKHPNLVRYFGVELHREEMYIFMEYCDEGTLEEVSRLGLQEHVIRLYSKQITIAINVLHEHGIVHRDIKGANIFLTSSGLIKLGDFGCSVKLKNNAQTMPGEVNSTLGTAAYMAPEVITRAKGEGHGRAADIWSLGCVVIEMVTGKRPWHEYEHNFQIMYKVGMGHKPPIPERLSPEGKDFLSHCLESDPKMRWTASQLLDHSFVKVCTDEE

Consider `CCN1CCN(Cc2ccc(NC(=O)c3ccc(C)c(/C=C/c4cnc5[nH]ccc5c4OC)c3)cc2C(F)(F)F)CC1`, for which the inhibition in experiment [1] was 83.3%; in [2], 14.3%; in [3], 40.4%; in [4] it was -4.4%; in experiment [5] it was 33.4%; in experiment [6], 23.9%. In addition, the inhibition in experiment [7] was -7%; in experiment [8], 0.3%.

Regarding `CCN1CCN(Cc2ccc(NC(=O)c3ccc(C)c(Oc4ccnc5[nH]ccc45)c3)cc2C(F)(F)F)CC1`, the inhibition is 53.3% in experiment [1]; -5.5% in [2]; -10% in experiment [3]; 1.2% in [4]; 3.4% in [5]; 50.3% in experiment [6]. Further, the figures for the inhibition in experiment [7] and in [8] were 4.7% and 2.2%, respectively.

On to `CNc1cc(Oc2cc(C(=O)Nc3cc(-n4cnc(C)c4)cc(C(F)(F)F)c3)ccc2C)ncn1`, for which the inhibition entry in the experiment on L929 is “inactive”.

Take `CNc1cc(Oc2cc(C(=O)Nc3cc(N4CCN(C)CC4)cc(C(F)(F)F)c3)ccc2C)ncn1`: the inhibition result with L929 is “inactive”.

One may read the inhibition as the drop in the measured response relative to a control, in per cent.
